# Measurements from different studies.
# Compare with care: the assays were run in different laboratories.
# CDK13: Cyclin-dependent kinase 13 (CDK13, Homo sapiens, UniProt Q14004)
# CDK13 with cyclin K: Cyclin-dependent kinase 13, with cyclin K (CDK13, Homo sapiens, UniProt Q14004)
target,assay,conditions,measurement,value,Compound
CDK13,"cell-free assay, inhibitor",20 µM,remaining signal,0.1%,Nc1ncnc2occ(-c3ccc(NC(=O)Nc4cc(C(F)(F)F)ccc4F)cc3)c12
CDK13 with cyclin K,"enzyme activity, inhibitor",1 µM,remaining activity,107%,COc1cc(Cl)c(C(=O)N[C@@H](CN[C@H]2CC[C@@H](N)CC2)Cc2ccc(C#N)cc2)cc1-c1ccc(CN[C@H](C)c2ccc(C)cc2)o1
CDK13,"cell-free assay, competition with immobilised ligand",1 µM,remaining binding,86%,CN([C@@H]1CCc2c(CC(=O)O)c3cc(S(C)(=O)=O)ccc3n2C1)S(=O)(=O)c1ccc(F)cc1
CDK13,binding,1 µM,remaining binding,58%,CN(C)c1nccc(-c2cnc3ncccn23)n1
CDK13 with cyclin K,"enzyme activity, inhibitor",1 µM,activity vs control,85%,Cc1ccc(C(=O)NCc2ccsc2)cc1C#Cc1cn(C(C)C)c2ncnc(N)c12
CDK13 with cyclin K,"enzyme activity, inhibitor",1 µM,inhibition,1%,CN1CC(Oc2cnc(C#N)cc2-c2ccn3nc(NC(=O)C4CC4)cc3c2)C1
CDK13,"cell-free assay, competition with immobilised ligand",1 µM,remaining binding,100%,C[C@H](NC(=O)c1cnc2n1[C@](C)(Cc1ccc(C#N)cc1)C(=O)N2c1cc(Cl)c(F)c(Cl)c1)C(=O)NC1(c2ccccn2)CC1
CDK13,"enzyme activity, inhibitor",23.5 nM,remaining activity,6.4%,Cc1ccc(C(=O)Nc2ccc(CN3CCN(C)CC3)c(C(F)(F)F)c2)cc1C#Cc1cnc2cccnn12
